Common to all, as to format: functional
One assay deals with HL-60. Briefly: Ratio of IC50 for daunorubicin-resistant human HL60 cells to IC50 for human HL60 cells. Summed up:
(§1)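 Parent and resistant lines (HL60/DNR, K562/HHT300, CCRF-CEM/VLB100) were kept at 37 °C in 5% CO2 with 10% FBS medium and seeded at 1 × 10⁴ cells/well. Cells were exposed for 48 h to serial dilutions in 1% DMSO final. Viability was read by CellTiter-Blue and IC50 fitted with a dose-response model. The ratio is resistant IC50 over parent IC50, from two independent experiments in triplicate.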

The subject of another assay is K562. The experiment in a line: Ratio of IC50 for homoharringtonine300-resistant human K562 cells to IC50 for human K562 cells. Summed up:
as §1

The next assay relates to CCRF-CEM. Briefly: Ratio of IC50 for vinblastine100-resistant human CCRF-CEM cells to IC50 for human CCRF-CEM cells. The essentials: as §1

Where only a bound is given, the exact number is not on record here.

Regarding `COc1cccc2c1C(=O)c1c(O)c3c(c(O)c1C2=O)C[C@@](O)(C(=O)CO)C[C@@H]3O[C@H]1C[C@H](N)[C@H](O)[C@H](C)O1` [DOXORUBICIN], the “Ratio IC50” value is listed as 80 in the assay with HL-60, 32 with K562 and 6.1 with CCRF-CEM.
On the same counts, the results for `O=C1c2c(O)ccc(O)c2C(=O)c2c(NCCNCCO)ccc(NCCNCCO)c21` [MITOXANTRONE] are 7.5, 11 and 2.
For `CC(=O)O[C@H]1C(=O)[C@@]2(C)[C@H]([C@H](OC(=O)c3ccccc3)[C@]3(O)C[C@H](OC(=O)[C@H](O)[C@@H](NC(=O)c4ccccc4)c4ccccc4)C(C)=C1C3(C)C)[C@]1(OC(C)=O)CO[C@@H]1C[C@@H]2O` [PACLITAXEL] the same measures were >1000, 91 and 266.
For `CC[C@]1(O)C[C@H]2CN(CCc3c([nH]c4ccccc34)[C@@](C(=O)OC)(c3cc4c(cc3OC)N(C=O)[C@H]3[C@@](O)(C(=O)OC)[C@H](OC(C)=O)[C@]5(CC)C=CCN6CC[C@]43[C@@H]65)C2)C1` [VINCRISTINE], the “Ratio IC50” value in the assay with HL-60 was >1000; in the assay with K562 it was > 1000; with CCRF-CEM, > 1000.

(Values after ChEMBL document CHEMBL1817624, “Structure-activity relationship and molecular mechanisms of ethyl 2-amino-6-(3,5-dimethoxyphenyl)-4-(2-ethoxy-2-oxoethyl)-4H-chromene-3-carboxylate (CXL017) and its analogues” (J Med Chem, 2011).)
